Laboratory results from ChEMBL document CHEMBL1155246, “Synthesis, antioxidant properties and radioprotective effects of new benzothiazoles and thiadiazoles” (Bioorg Med Chem, 2009).

How the values were obtained:
[1] = system: Radical scavenging activity; experiment: Antioxidant activity assessed as DPPH free radical scavenging activity by UV spectroscopic method; format: functional
[2] = Antioxidant activity assessed as ABTS free radical scavenging activity by radical cation discoloration assay; format: functional
In short: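 ABTS radical cation made by mixing aqueous 7.0 mM ABTS with potassium persulfate to 3.5 mM final and holding overnight in the dark. It was diluted with ethanol to an initial A734 of 0.70 at 30 °C. Test compound was added at several concentrations. Absorbance at 734 nm was read at 0, 0.5 and 1 min, then every 5 min to steady state. IC50 was taken as the concentration giving 50% reduction of the radical cation.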

[3] = system: Mus musculus; experiment: Radioprotective activity against gamma radiation-induced toxicity in Swiss CD1 mouse assessed as survival at 368 mg/kg, ip administered 90 mins before 10.2 Gy irradiation measured after 30 days; format: functional; settings: Swiss CD1, light or radiation study, route intraperitoneal
In short: (§1)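 Male six-week-old Swiss CD1 mice, 10 per group; compound in Mygliol 812 given ip (20 ml/kg) at maximum tolerated dose (1/2 LD50tox/48H) 90 min before 60Co gamma irradiation (300 mGy/min) at 8.2 Gy (LD99.9/30days) or 10.2 Gy; survival percentage at day 30.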

[4] = system: Mus musculus; experiment: Radioprotective activity against gamma radiation-induced toxicity in Swiss CD1 mouse assessed as survival at 368 mg/kg, ip administered 90 mins before 8.2 Gy irradiation measured after 30 days; format: functional; settings: Swiss CD1, light or radiation study, route intraperitoneal; in short: as §1
[5] = Acute toxicity in Swiss CD1 mouse assessed as lethality after 48 hrs; format: organism-based; settings: in vivo
In short: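 Male six-week-old Swiss CD1 mice; compound given intraperitoneally at different concentrations; deaths counted at 48 h to derive LD50tox/48H, the concentration killing 50% of animals.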

[6] = system: Mus musculus; experiment: Radioprotective activity against gamma radiation-induced toxicity in Swiss CD1 mouse assessed as survival at 340 mg/kg, ip administered 90 mins before 10.2 Gy irradiation measured after 30 days; format: functional; settings: Swiss CD1, light or radiation study, route intraperitoneal; in short: as §1
[7] = system: Mus musculus; experiment: Radioprotective activity against gamma radiation-induced toxicity in Swiss CD1 mouse assessed as survival at 340 mg/kg, ip administered 90 mins before 8.2 Gy irradiation measured after 30 days; format: functional; settings: Swiss CD1, light or radiation study, route intraperitoneal; in short: as §1
[8] = system: Mus musculus; experiment: Radioprotective activity against gamma radiation-induced toxicity in Swiss CD1 mouse assessed as survival at 308 mg/kg, ip administered 90 mins before 10.2 Gy irradiation measured after 30 days; format: functional; settings: Swiss CD1, light or radiation study, route intraperitoneal; in short: as §1
[9] = system: Mus musculus; experiment: Radioprotective activity against gamma radiation-induced toxicity in Swiss CD1 mouse assessed as survival at 308 mg/kg, ip administered 90 mins before 8.2 Gy irradiation measured after 30 days; format: functional; settings: Swiss CD1, light or radiation study, route intraperitoneal; in short: as §1
[10] = system: Mus musculus; experiment: Radioprotective activity against gamma radiation-induced toxicity in Swiss CD1 mouse assessed as survival at 260 mg/kg, ip administered 90 mins before 10.2 Gy irradiation measured after 30 days; format: functional; settings: Swiss CD1, light or radiation study, route intraperitoneal; in short: as §1
[11] = system: Mus musculus; experiment: Radioprotective activity against gamma radiation-induced toxicity in Swiss CD1 mouse assessed as survival at 260 mg/kg, ip administered 90 mins before 8.2 Gy irradiation measured after 30 days; format: functional; settings: Swiss CD1, light or radiation study, route intraperitoneal; in short: as §1
[12] = system: Mus musculus; experiment: Radioprotective activity against gamma radiation-induced toxicity in B6D2F1 mouse assessed as survival at 260 mg/kg, ip administered 15 mins before 10.8 Gy irradiation measured after 30 days; format: functional; settings: B6D2F1, light or radiation study, route intraperitoneal
[13] = system: Mus musculus; experiment: Radioprotective activity against gamma radiation-induced toxicity in B6D2F1 mouse assessed as survival at 260 mg/kg, ip administered 15 mins before 8.8 Gy irradiation measured after 30 days; format: functional; settings: B6D2F1, light or radiation study, route intraperitoneal
[14] = system: Mus musculus; experiment: Radioprotective activity against gamma radiation-induced toxicity in Swiss CD1 mouse assessed as survival at 349 mg/kg, ip administered 90 mins before 10.2 Gy irradiation measured after 30 days; format: functional; settings: Swiss CD1, light or radiation study, route intraperitoneal; in short: as §1
[15] = system: Mus musculus; experiment: Radioprotective activity against gamma radiation-induced toxicity in Swiss CD1 mouse assessed as survival at 349 mg/kg, ip administered 90 mins before 8.2 Gy irradiation measured after 30 days; format: functional; settings: Swiss CD1, light or radiation study, route intraperitoneal; in short: as §1
[16] = system: Mus musculus; experiment: Radioprotective activity against gamma radiation-induced toxicity in B6D2F1 mouse assessed as survival at 480 mg/kg, ip administered 15 mins before 8.8 Gy irradiation measured after 30 days; format: functional; settings: B6D2F1, light or radiation study, route intraperitoneal
[17] = system: Mus musculus; experiment: Radioprotective activity against gamma radiation-induced toxicity in B6D2F1 mouse assessed as survival at 240 mg/kg, ip administered 15 mins before 8.8 Gy irradiation measured after 30 days; format: functional; settings: B6D2F1, light or radiation study, route intraperitoneal
[18] = system: Mus musculus; experiment: Radioprotective activity against gamma radiation-induced toxicity in Swiss CD1 mouse assessed as survival at 480 mg/kg, ip administered 90 mins before 10.2 Gy irradiation measured after 30 days; format: functional; settings: Swiss CD1, light or radiation study, route intraperitoneal; in short: as §1
[19] = system: Mus musculus; experiment: Radioprotective activity against gamma radiation-induced toxicity in Swiss CD1 mouse assessed as survival at 480 mg/kg, ip administered 90 mins before 8.2 Gy irradiation measured after 30 days; format: functional; settings: Swiss CD1, light or radiation study, route intraperitoneal; in short: as §1
[20] = system: Mus musculus; experiment: Radioprotective activity against gamma radiation-induced toxicity in Swiss CD1 mouse assessed as survival at 400 mg/kg, ip administered 90 mins before 8.2 Gy irradiation measured after 30 days; format: functional; settings: Swiss CD1, light or radiation study, route intraperitoneal; in short: as §1
[21] = system: Mus musculus; experiment: Radioprotective activity against gamma radiation-induced toxicity in B6D2F1 mouse assessed as survival at 400 mg/kg, ip administered 15 mins before 10.8 Gy irradiation measured after 30 days; format: functional; settings: B6D2F1, light or radiation study, route intraperitoneal
[22] = system: Mus musculus; experiment: Radioprotective activity against gamma radiation-induced toxicity in B6D2F1 mouse assessed as survival at 400 mg/kg, ip administered 15 mins before 8.8 Gy irradiation measured after 30 days; format: functional; settings: B6D2F1, light or radiation study, route intraperitoneal
[23] = system: Mus musculus; experiment: Radioprotective activity against gamma radiation-induced toxicity in Swiss CD1 mouse assessed as survival at 400 mg/kg, ip administered 90 mins before 10.2 Gy irradiation measured after 30 days; format: functional; settings: Swiss CD1, light or radiation study, route intraperitoneal; in short: as §1

Compound | IC50 [1] [µM] | IC50 ([2]; read-out: IC50) [µM] | further results
N=c1sc2ccccc2n1CCO | > 4000 |  | 
CCSc1nn(CCSS(=O)(=O)O)c(=N)s1 |  | 8.32 | 
CCOc1ccc2nc(N)sc2c1 | > 4000 |  | 
Cc1ccc2c(c1)sc(=N)n2CCO | > 4000 |  | 
CCOc1ccc2c(c1)sc(=N)n2CCSS(=O)(=O)O |  |  | IC50 [2]: ND(Insoluble)
CCSc1nnc(NCCS)s1 | 110 | 390 | survival at 368 mg/kg [3]: 0%; survival at 368 mg/kg [4]: 0%; LD50 at 48 h [5]: > 736 mg/kg
CCc1nnc(S)s1 | 84 | 21.3 | survival at 340 mg/kg [6]: 0%; survival at 340 mg/kg [7]: 30%; LD50 at 48 h [5]: > 680 mg/kg
Cc1ccc2nc(NCCS)sc2c1 | 3170 | 4040 | 
SCCNc1nc2ccccc2s1 | 1390 | 1520 | survival at 308 mg/kg [8]: 0%; survival at 308 mg/kg [9]: 60%; LD50 at 48 h [5]: > 616 mg/kg
CCc1nn(CCSS(=O)(=O)O)c(=N)s1 |  | 51.9 | 
CCc1nn(CCO)c(=N)s1 | 2400 |  | 
CCSc1nn(CCO)c(=N)s1 | 3500 |  | 
CCc1nnc(N)s1 | > 4000 |  | 
CCOc1ccc2nc(S)sc2c1 | 46 | 88.4 | 
CCC(=O)Nc1nc2ccccc2s1 | > 4000 |  | 
Cc1ccc2nc(S)sc2c1 | 91 | 76.7 | survival at 260 mg/kg [10]: 0%; survival at 260 mg/kg [11]: 80%; survival at 260 mg/kg [12]: 0%; LD50 at 48 h [5]: > 520 mg/kg; survival at 260 mg/kg [13]: 100%

Compound | IC50 [1] [µM] | IC50 ([2]; read-out: IC50) [µM] | further results
CCSc1nnc(S)s1 | 53 | 23.1 | survival at 349 mg/kg [14]: 0%; survival at 349 mg/kg [15]: 0%; LD50 at 48 h [5]: 698 mg/kg
N=c1sc2ccccc2n1CCSS(=O)(=O)O |  |  | IC50 [2]: ND(Insoluble)
CCc1nn(CCSP(=O)(O)O)c(=N)s1 |  | 90.3 | 
CCOc1ccc2c(c1)sc(=N)n2CCO | 1400 |  | 
CCSc1nnc(N)s1 | > 4000 |  | 
CCC(=O)Nc1nc2ccc(C)cc2s1 | > 4000 |  | 
CCSc1nnc(NC(=O)CC)s1 | > 4000 |  | 
Cc1ccc2c(c1)sc(=N)n2CCSS(=O)(=O)O |  |  | IC50 [2]: ND(Insoluble)
CCSc1nn(CCSP(=O)(O)O)c(=N)s1 |  | 76.9 | 
CCOc1ccc2nc(NC(=O)CC)sc2c1 | > 4000 |  | 
CCC(=O)Nc1nnc(CC)s1 | > 4000 |  | 
Sc1nc2ccccc2s1 [2-MERCAPTOBENZOTHIAZOLE] | 92 | 79.8 | survival at 480 mg/kg [16]: 100%; survival at 240 mg/kg [17]: 90%; survival at 480 mg/kg [18]: 0%; survival at 480 mg/kg [19]: 60%; LD50 at 48 h [5]: > 960 mg/kg
NCCCNCCSP(=O)(O)O [AMIFOSTINE] | 100 |  | survival at 400 mg/kg [20]: 50%; survival at 400 mg/kg [21]: 60%; survival at 400 mg/kg [22]: 100%; LD50 at 48 h [5]: 800 mg/kg; survival at 400 mg/kg [23]: 20%
O=C1O[C@H]([C@@H](O)CO)C(O)=C1O [ASCORBIC ACID] | 20 | 46.5 | 
N[C@@H](CCC(=O)N[C@@H](CS)C(=O)NCC(=O)O)C(=O)O [GLUTATHIONE] | 96 |  | 
Cc1c(C)c2c(c(C)c1O)CCC(C)(C(=O)O)O2 (stereo not drawn) [TROLOX] | 34 |  | 
